These results are taken from PMC11302324 (RSC Advances, 2024).

The subject of data set [1] is prostate carcinoma (PC-3). Nature of the data set: In vitro cytotoxicity, MTT assay. Format: cell-based. The note with it: Homo sapiens, read-out: In vitro cytotoxicity IC50 PC-3. In a few lines:
(§1)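 Cells seeded at 1×10^5 cells per ml and grown 24 h at 37 °C to a monolayer, then washed twice. Two-fold dilutions of test compound in RPMI with 2% serum; medium-only control wells; doxorubicin positive control. Morphology checked, then MTT stock (5 mg ml⁻¹ in PBS) added and incubated 1-5 h (37 °C, 5% CO₂). Formazan dissolved in DMSO; OD 560 nm minus 620 nm; mean of three determinations; one-way ANOVA.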

Data set [2] relates to colorectal carcinoma (HCT-116). Put plainly: In vitro cytotoxicity, MTT assay. It is filed as cell-based. Particulars: Homo sapiens, HCT-116, read-out: In vitro cytotoxicity IC50 HCT-116. In a few lines: as §1
(Tetrazolium dyes change colour on reduction, which living cells bring about.)

A further data set has as its target CK2 kinase (Homo sapiens, UniProt P68400). Put plainly: CK2 kinase enzyme inhibitory assay. It is filed as biochemical.
The test system of data set [3] is hepatocellular carcinoma (HepG-2). Put plainly: In vitro cytotoxicity, MTT assay. Particulars: Homo sapiens, HepG2, read-out: In vitro cytotoxicity IC50 HePG2. It is filed as cell-based. An outline of the steps:
as §1

Data set [4] deals with HepG-2, PC-3, and HCT-116 cell lines. Put plainly: In vitro cytotoxicity, MTT assay, stated for the three cell lines together. Format: cell-based, human. An outline of the steps:
as §1

Molecules are shown by their SMILES.

Sequence of CK2 kinase (P68400 whole entry): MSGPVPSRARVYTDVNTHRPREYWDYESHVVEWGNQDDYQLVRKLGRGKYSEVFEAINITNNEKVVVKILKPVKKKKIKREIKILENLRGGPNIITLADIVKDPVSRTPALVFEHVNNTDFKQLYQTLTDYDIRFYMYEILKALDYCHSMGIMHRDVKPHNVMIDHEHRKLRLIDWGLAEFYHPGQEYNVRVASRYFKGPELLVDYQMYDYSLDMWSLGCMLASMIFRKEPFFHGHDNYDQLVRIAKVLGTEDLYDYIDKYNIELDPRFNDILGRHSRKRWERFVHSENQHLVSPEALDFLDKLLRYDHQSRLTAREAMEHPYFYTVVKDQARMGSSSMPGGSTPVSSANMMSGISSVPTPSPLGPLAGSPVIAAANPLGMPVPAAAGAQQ

For `COC(=O)[C@H](CC(C)C)NC(=O)COc1ccc2c(C)cc(=O)oc2c1` [Compound 5b, (S)-Methyl-4-methyl-2-{2-[(4-methyl-2-oxo-2H-chromen-7-yl)oxy]acetamido}pentanoate], the IC50 in data set [1] is 59.7 ± 4.2 µM; in data set [2] it was 35.1 ± 2.8 µM; on CK2 kinase, 0.117 ± 0.005 µM; in data set [3], 42.16 ± 0.3 µM.
Regarding `COC(=O)[C@@H](NC(=O)COc1ccc2c(C)cc(=O)oc2c1)c1ccccc1` [Compound 5c, (S)-Methyl 2-{2-[(4-methyl-2-oxo-2H-chromen-7-yl)oxy]acetamido}-2-phenylacetate], the IC50 in data set [1] came to 174 ± 1.8 µM; in data set [2] it was 124 ± 4.4 µM; in data set [3], 154 ± 2.1 µM.
For `Cc1cc(=O)oc2cc(OCC(=O)NCC(=O)NN)ccc12` [Compound 6, N-(2-Hydrazinyl-2-oxoethyl)-2-[(4-methyl-2-oxo-2H-chromen-7-yl)oxy]acetamide] the same measures were 168 ± 4.3 µM, 171 ± 4.2 µM and 168 ± 4.4 µM.
As for `COC(=O)CNC(=O)CNC(=O)COc1ccc2c(C)cc(=O)oc2c1` [Compound 7a, Methyl 2-{2-[2-[(4-methyl-2-oxo-2H-chromen-7-yl)oxy]acetamido]acetamido}acetate], the IC50 in data set [1] is 172.3 ± 1.4 µM; in data set [2], 137 ± 2.4 µM; in data set [3] it was 174 ± 3.4 µM.
For the compound `COC(=O)[C@@H](NC(=O)CNC(=O)COc1ccc2c(C)cc(=O)oc2c1)c1ccccc1` [Compound 7c, (S)-Methyl2-{2-{2-[(4-methyl-2-oxo-2H-chromen-7-yl)oxy]acetamido}acetamido}-2-phenylacetate], the IC50 in data set [1] stood at 16.1 ± 4.6 µM; in data set [2] it was 16 ± 4.1 µM; against CK2 kinase, 0.461 ± 0.02 µM; in data set [3], 34.1 ± 4.2 µM. The “activity against CK2 kinase (in words)” value on CK2 kinase (compared with 5b) was “less active”.
In the case of `COC(=O)[C@@H](CC(C)C)NC(=O)CNC(=O)CNC(=O)COc1ccc2c(C)cc(=O)oc2c1` [Compound 9b, (R)-Methyl4-methyl-2-{2-{2-{2-[(4-methyl-2-oxo-2H-chromen-7-yl)oxy]acetamido}acetamido}acetamido}pentanoate], the IC50 in data set [1] came to 85.5 ± 0.4 µM; in data set [2], 169.1 ± 0.3 µM; in data set [3] it was 298.8 ± 0.3 µM. Besides, the “cytotoxicity towards three cell lines (in words)” value in data set [4] was “relatively weak cytotoxicity”.
As for `COc1cccc2c1C(=O)c1c(O)c3c(c(O)c1C2=O)C[C@@](O)(C(=O)CO)C[C@@H]3O[C@H]1C[C@H](N)[C@H](O)[C@H](C)O1` [Doxorubicin, reference compound], the IC50 was determined as 57.3 ± 0.6 µM in data set [1], 61.01 ± 0.3 µM in data set [2] and 108 ± 0.6 µM in data set [3].

Usually IC50 stands for the point on the concentration scale where inhibition reaches its midpoint.
